Reference: ChEMBL document CHEMBL1123018, “7 alpha-substituted derivatives of androstenedione as inhibitors of estrogen biosynthesis” (J Med Chem, 1985)

What was measured:
Aromatase [1] = molecular target: T1, Aromatase (Homo sapiens, UniProt P11511); test: Inhibition of Cytochrome P450 19A1 at 0.25 uM
T1 sequence (P11511 whole entry): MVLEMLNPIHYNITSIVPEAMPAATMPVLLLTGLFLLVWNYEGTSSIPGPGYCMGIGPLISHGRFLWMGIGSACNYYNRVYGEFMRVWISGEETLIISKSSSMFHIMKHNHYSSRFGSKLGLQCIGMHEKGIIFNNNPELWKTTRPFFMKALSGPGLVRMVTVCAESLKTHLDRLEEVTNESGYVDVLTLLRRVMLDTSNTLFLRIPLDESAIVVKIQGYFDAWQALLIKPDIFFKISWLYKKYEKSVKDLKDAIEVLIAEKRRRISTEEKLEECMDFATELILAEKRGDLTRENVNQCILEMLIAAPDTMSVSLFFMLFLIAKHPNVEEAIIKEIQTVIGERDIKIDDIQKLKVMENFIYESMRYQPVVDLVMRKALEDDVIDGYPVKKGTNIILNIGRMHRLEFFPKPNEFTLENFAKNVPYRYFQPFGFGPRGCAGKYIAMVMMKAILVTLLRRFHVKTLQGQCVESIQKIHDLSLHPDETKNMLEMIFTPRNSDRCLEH
Procedure, shortened: (§1)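 Aromatase source was lyophilized human placental microsomes, measured by tritiated water release. The substrate was 0.25 μM [1-³H]androstenedione (83% of the tritium in the β position), about 5 times the Km for this enzyme preparation. Inhibitor was tested at 0.25 μM or 1.25 μM with buffer and cofactors for 15 min. Ethyl acetate stopped the reaction.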

Aromatase [2] = molecular target: T1, Aromatase; test: Inhibition of Cytochrome P450 19A1 at 1.25 uM; procedure, shortened: as §1

SMILES	inhibition at 0.25 µM (Aromatase [1]) [%]	inhibition at 1.25 µM (Aromatase [2]) [%]
C[C@]12CCC(=O)C=C1C[C@@H](Sc1ccccc1)[C@@H]1[C@@H]2CC[C@]2(C)C(=O)CC[C@@H]12	62.7	66.8
C[C@]12CCC(=O)C=C1C[C@@H](SCc1ccccc1)[C@@H]1[C@@H]2CC[C@]2(C)C(=O)CC[C@@H]12	33.5	69.8
COc1ccc(S[C@@H]2CC3=CC(=O)CC[C@]3(C)[C@H]3CC[C@]4(C)C(=O)CC[C@H]4[C@H]23)cc1	7.93	36.7
C[C@]12CCC(=O)C=C1C[C@@H](Sc1ccc(N)cc1)[C@@H]1[C@@H]2CC[C@]2(C)C(=O)CC[C@@H]12	51.6	85
C[C@]12CCC(=O)C=C1C[C@@H](SC1CCCCC1)[C@@H]1[C@@H]2CC[C@]2(C)C(=O)CC[C@@H]12	18.5	32.2
CCN(CC)c1ccc(S[C@@H]2CC3=CC(=O)CC[C@]3(C)[C@H]3CC[C@]4(C)C(=O)CC[C@H]4[C@H]23)cc1	11.7	53.2
C[C@]12CCC(=O)C=C1C[C@@H](Sc1cccc(N)c1)[C@@H]1[C@@H]2CC[C@]2(C)C(=O)CC[C@@H]12	39.9	73.3
C[C@]12CCC(=O)C=C1C[C@@H](Sc1ccc(F)cc1)[C@@H]1[C@@H]2CC[C@]2(C)C(=O)CC[C@@H]12	55.3	74.1
C[C@]12CCC(=O)C=C1C[C@@H](Sc1ccc(Cl)cc1)[C@@H]1[C@@H]2CC[C@]2(C)C(=O)CC[C@@H]12	56.5	83.4
CC(=O)c1ccc(S[C@@H]2CC3=CC(=O)CC[C@]3(C)[C@H]3CC[C@]4(C)C(=O)CC[C@H]4[C@H]23)cc1	55.7	84.4
C[C@]12CCC(=O)C=C1C[C@@H](Sc1ccc(Br)cc1)[C@@H]1[C@@H]2CC[C@]2(C)C(=O)CC[C@@H]12	47.3	80.8
C[C@]12CCC(=O)C=C1C[C@@H](Sc1ccc(I)cc1)[C@@H]1[C@@H]2CC[C@]2(C)C(=O)CC[C@@H]12	45	83.7
Cc1ccc(S[C@@H]2CC3=CC(=O)CC[C@]3(C)[C@H]3CC[C@]4(C)C(=O)CC[C@H]4[C@H]23)cc1	7.83	24.9
